The record followed here is ChEMBL document CHEMBL1130207, “Structure-activity relationships for acridine-substituted analogues of the mixed topoisomerase I/II inhibitor N-[2-(dimethylamino)ethyl]acridine-4-carboxamide” (J Med Chem, 1997).

One assay deals with LLTC cell line. The experiment in a line: Inhibitory concentration required to reduce Lewis lung carcinoma cell number to 50% of control cultures. The assay is classed as functional, cell-based. To be noted: Mus musculus. An outline of the steps: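 Lewis lung carcinoma cells seeded at 10³ per well and exposed to drug for 4 days. Growth read by sulforhodamine assay; IC50 is the drug concentration (nM) that cuts cell number to 50% of control cultures. Value is the mean of at least two independent determinations done in duplicate; coefficient of variation 7.9–8.5%.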

Assay [1] deals with Jurkat. Put plainly: Ratio of IC50 of Jurkat leukemia amsacrine (JLA) to the IC50 of Jurkat leukemia (JLC sensitive, wild type). The assay is classed as functional, Homo sapiens. An outline of the steps: (§1)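 Jurkat lines were each plated at 3.75 × 10³ per well and grown 4 days with drug: parental JL_C, amsacrine-resistant JL_A and doxorubicin-resistant JL_D. Growth was read by sulforhodamine assay. IC50 is the concentration giving 50% of control cell number. Ratio is IC50 in JL_A or JL_D divided by IC50 in JL_C.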

The subject of assay [2] is Jurkat. The experiment in a line: Ratio of IC50 of mutant Jurkat leukemia (JLD) to the IC50 of Jurkat leukemia (JLC sensitive, wild type). It counts as functional, Homo sapiens. The procedure, abridged:
as §1

The test system of assay [3] is Jurkat. The experiment in a line: Inhibitory concentration required to reduce human Jurkat leukemia (JLC sensitive, wild type) cell number to 50% of control cultures. It counts as functional, cell-based.
A further assay has as its system P388. Put plainly: Inhibitory concentration required to reduce murine p388 leukemia cell number to 50% of control cultures. The assay is classed as functional, cell-based. Conditions: Mus musculus.

For `CN(C)CCNC(=O)c1cccc2cc3c(Cl)cccc3nc12`, the IC50 (as a rule, the concentration that inhibits the measured activity by half) with LLTC cell line worked out at 258 nM; in the assay on Jurkat [3], 919 nM; in the assay with P388, 120 nM. Further, the Ratio in the assay with Jurkat [1] stood at 1.25; in the assay with Jurkat [2], 1.3.
For `CN(C)CCNC(=O)c1cccc2cc3cccnc3nc12`, the IC50 with LLTC cell line worked out at 452 nM; in the assay on Jurkat [3] it was 1420 nM; in the assay with P388, 340 nM. Moreover, the results for the Ratio in the assay with Jurkat [1] and in the assay on Jurkat [2] were 1.1 and 1.2, respectively.
Turning to `COc1cccc2cc3cccc(C(=O)NCCN(C)C)c3nc12`, the IC50 in the assay with LLTC cell line was 36 nM; in the assay with Jurkat [3] it was 111 nM; in the assay on P388 it was 26 nM. Further, the Ratio in the assay with Jurkat [1] is given as 4.9; in the assay on Jurkat [2] it was 5.6.
The matching figures for `CN(C)CCNC(=O)c1cccc2cc3cc(Br)ccc3nc12`: 447 nM, 756 nM, 87 nM, 0.8 and 1.
Regarding `CN(C)CCNC(=O)c1cccc2cc3cccc(Cl)c3nc12`, the half-maximal inhibitory concentration (IC50) in the assay on LLTC cell line turned out to be 36 nM; in the assay on P388 it was 6.5 nM. Further, the Ratio in the assay on Jurkat [1] came out at 4.2.
Consider `CN(C)CCNC(=O)c1cccc2cc3cccc(-c4ccccc4)c3nc12`, for which the half-maximal inhibitory concentration (IC50) was 706 nM in the assay with LLTC cell line, 1660 nM in the assay on Jurkat [3] and 250 nM in the assay on P388. Also, the figures for the Ratio in the assay on Jurkat [1] and with Jurkat [2] were 1.55 and 1.4, respectively.
Consider `CN(C)CCNC(=O)c1cccc2cc3ccc(N(C)C)cc3nc12`, for which the IC50 amounted to 272 nM with LLTC cell line, 212 nM with Jurkat [3] and 260 nM with P388. The values for the Ratio with Jurkat [1] and with Jurkat [2] were 0.6 and 0.85, respectively.
For the compound `Cc1cccc2cc3cccc(C(=O)NCCN(C)C)c3nc12`, the IC50 worked out at 5.6 nM in the assay on LLTC cell line, 46 nM with Jurkat [3] and 6.4 nM in the assay with P388. Besides, the Ratio is listed as 4.6 with Jurkat [1] and 4.8 in the assay on Jurkat [2].
Take `CN(C)CCNC(=O)c1cccc2cc3cc(C(C)(C)C)ccc3nc12`: the IC50 in the assay with LLTC cell line stood at 4590 nM; with Jurkat [3] it was 4390 nM; in the assay with P388 it was 6300 nM. Also, the Ratio with Jurkat [1] turned out to be 1.1; in the assay with Jurkat [2], 1.2.
`CN(C)CCNC(=O)c1cccc2c(N)c3ccccc3nc12`: the IC50 in the assay on LLTC cell line amounted to 5.3 nM; in the assay with Jurkat [3] it was 27 nM; in the assay on P388, 8 nM. Further, the Ratio was found to be 4.6 in the assay with Jurkat [1] and 6.1 in the assay with Jurkat [2].
With `CN(C)CCNC(=O)c1cccc2cc3cc(N(C)C)ccc3nc12`, the figures for the IC50 in the assay with LLTC cell line, in the assay with Jurkat [3] and in the assay on P388 were 1680 nM, 2480 nM and 1100 nM, respectively. The Ratio with Jurkat [1] and in the assay with Jurkat [2] was 1.8 each time.
With `COc1ccc2cc3cccc(C(=O)NCCN(C)C)c3nc2c1`, the IC50 in the assay on LLTC cell line came to 281 nM; in the assay on Jurkat [3], 580 nM; in the assay with P388, 160 nM. Besides, the Ratio in the assay on Jurkat [1] and in the assay with Jurkat [2] was 1.1 throughout.
On to `CN(C)CCNC(=O)c1cccc2cc3cc(C(F)(F)F)ccc3nc12`, for which the IC50 in the assay on LLTC cell line turned out to be 5950 nM; with Jurkat [3] it was 6390 nM; with P388, 8600 nM. For the same compound, the Ratio worked out at 0.8 with Jurkat [1] and 1 in the assay with Jurkat [2].
In the same order, the values of `Cc1cccc2nc3c(C(=O)NCCN(C)C)cccc3cc12` are 372 nM, 1060 nM, 250 nM, 0.95 and 1.05.
Consider `CN(C)CCNC(=O)c1cccc2cc3ccc(Br)cc3nc12`, for which the IC50 with LLTC cell line amounted to 230 nM; in the assay with Jurkat [3], 446 nM; with P388 it was 160 nM. For the same compound, the Ratio is reported as 0.9 with Jurkat [1] and 1.1 in the assay with Jurkat [2].
As for `Cc1ccc2cc3cccc(C(=O)NCCN(C)C)c3nc2c1`, the IC50 in the assay on LLTC cell line worked out at 176 nM; with Jurkat [3], 625 nM; with P388 it was 96 nM. Moreover, the Ratio in the assay on Jurkat [1] was 1.3; with Jurkat [2], 1.5.
With `CN(C)CCNC(=O)c1cccc2cc3cc(O)ccc3nc12`, the IC50 with LLTC cell line was 469 nM; in the assay with Jurkat [3], 508 nM; in the assay on P388, 170 nM. For the same compound, the Ratio was 2.5 with Jurkat [1] and 3 in the assay with Jurkat [2].
The matching figures for `CN(C)CCNC(=O)c1ccc2nc3c(C(=O)NCCN(C)C)cccc3cc2c1`: 2830 nM, 1120 nM, 890 nM, 0.6 and 1.
In the same order, the values of `CN(C)CCNC(=O)c1cccc2cc3cccc(C(F)(F)F)c3nc12` are 17 nM, 75 nM, 18 nM, 4.4 and 5.
The matching figures for `Cc1ccc2nc3c(C(=O)NCCN(C)C)cccc3cc2c1`: 735 nM, 1350 nM, 330 nM, 1 and 1.1.
As for `CN(C)CCNC(=O)c1cccc2cc3cccc(F)c3nc12`, the 50% inhibitory concentration (IC50) with LLTC cell line was 21 nM; with Jurkat [3], 103 nM; in the assay with P388, 14 nM. The results for the Ratio in the assay with Jurkat [1] and in the assay on Jurkat [2] were 4.5 and 5.6, respectively.
In the same order, the values of `CN(C)CCNC(=O)c1cccc2cc3ccc(F)cc3nc12` are 122 nM, 455 nM, 49 nM, 1.5 and 1.9.
The matching figures for `CCc1ccc2nc3c(C(=O)NCCN(C)C)cccc3cc2c1`: 346 nM, 1840 nM, 240 nM, 1.55 and 1.85.
The matching figures for `CN(C)CCNC(=O)c1cccc2cc3cccc(Br)c3nc12`: 6.2 nM, 26 nM, 3.8 nM, 3.8 and 4.9.
For `Cc1c2ccccc2nc2c(C(=O)NCCN(C)C)cccc12`, the IC50 is 161 nM with LLTC cell line, 436 nM with Jurkat [3] and 150 nM with P388. Moreover, the Ratio in the assay on Jurkat [1] is 0.85; in the assay on Jurkat [2] it was 1.
In the same order, the values of `CN(C)CCNC(=O)c1cccc2cc3ccc(Cl)cc3nc12` are 156 nM, 397 nM, 125 nM, 1.1 and 1.3.
The matching figures for `CC(C)c1ccc2nc3c(C(=O)NCCN(C)C)cccc3cc2c1`: 5820 nM, 7000 nM, 3700 nM, 0.9 and 1.2.
The matching figures for `CN(C)CCNC(=O)c1cccc2cc3cc(Cl)ccc3nc12`: 469 nM, 753 nM, 250 nM, 0.8 and 1.
`CN(C)CCNC(=O)c1cccc2cc3cccc(N(C)C)c3nc12`: the half-inhibitory concentration (IC50) in the assay with LLTC cell line is 4130 nM; with Jurkat [3], 5710 nM; in the assay with P388, 1200 nM. Also, the Ratio with Jurkat [1] came out at 0.85; in the assay with Jurkat [2], 0.9.
The matching figures for `CCc1cccc2cc3cccc(C(=O)NCCN(C)C)c3nc12`: 20 nM, 137 nM, 18 nM, 4.1 and 4.4.
In the same order, the values of `CC(C)c1cccc2cc3cccc(C(=O)NCCN(C)C)c3nc12` are 832 nM, 2500 nM, 650 nM, 1 and 1.
The matching figures for `CN(C)CCNC(=O)c1cccc2cc3cc(F)ccc3nc12`: 158 nM, 424 nM, 55 nM, 1.8 and 2.1.
Regarding `CN(C)CCNC(=O)c1cccc2cc3cc(-c4ccccc4)ccc3nc12`, the figures for the IC50 in the assay on LLTC cell line, in the assay on Jurkat [3] and in the assay with P388 were 168 nM, 240 nM and 94 nM, respectively. The Ratio in the assay with Jurkat [1] is listed as 3; in the assay on Jurkat [2], 6.5.
In the same order, the values of `CN(C)CCNC(=O)c1cccc2cc3ccc(C(F)(F)F)cc3nc12` are 1750 nM, 1350 nM, 1130 nM, 0.9 and 1.
Turning to `COc1ccc2nc3c(C(=O)NCCN(C)C)cccc3cc2c1`, the results for the IC50 in the assay with LLTC cell line, with Jurkat [3] and in the assay on P388 were 810 nM, 1590 nM and 580 nM, respectively. The Ratio amounted to 1 in the assay on Jurkat [1] and 1.1 in the assay with Jurkat [2].
With `CN(C)CCNC(=O)c1cccc2c(-c3ccccc3)c3ccccc3nc12`, the figures for the half-inhibitory concentration (IC50) in the assay on LLTC cell line, in the assay with Jurkat [3] and with P388 were 1200 nM, 2700 nM and 4100 nM, respectively. Also, the Ratio in the assay on Jurkat [1] is given as 0.8; in the assay with Jurkat [2], 1.1.
For the compound `CN(C)CCNC(=O)c1cccc2cc3ccccc3nc12`, the figures for the IC50 in the assay on LLTC cell line, in the assay on Jurkat [3] and in the assay on P388 were 189 nM, 580 nM and 98 nM, respectively. Moreover, the Ratio with Jurkat [1] is 1.9; in the assay on Jurkat [2], 2.3.
With `COc1cc(NS(C)(=O)=O)ccc1Nc1c2ccccc2nc2ccccc12` [AMSACRINE], the figures for the IC50 with LLTC cell line, with Jurkat [3] and with P388 were 12 nM, 37 nM and 20 nM, respectively. For the same compound, the Ratio with Jurkat [1] is listed as 84.9; in the assay on Jurkat [2] it was 73.7.
